Tests used:
Assay type in all cases: functional, cell-based
[1] = Cytotoxicity against human MiaPaCa cells assessed as inhibition of cell viability after 6 days by MTT assay; conditions: MIA PaCa-2, 144 h
How it was run: (§1)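 Temsirolimus, sunitinib, gemcitabine and 5-fluorouracil served as positive controls.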

A498 = assay: Cytotoxicity against human A498 cells assessed as inhibition of cell viability after 6 days by MTT assay; conditions: A498, 144 h; how it was run: as §1
ACHN = assay: Cytotoxicity against human ACHN cells assessed as inhibition of cell viability after 6 days by MTT assay; conditions: 144 h; how it was run: as §1
PANC-1 = assay: Cytotoxicity against human PANC1 cells assessed as inhibition of cell viability after 6 days by MTT assay; conditions: PANC-1, 144 h; how it was run: as §1

Row | Compound | IC50 [1] | IC50 (A498) | IC50 (ACHN) | IC50 (PANC-1)
1 | Nc1ccn([C@@H]2O[C@H](CO)[C@@H](O)C2(F)F)c(=O)n1 [GEMCITABINE] | 3 µM |  |  | 
2 | CC(C)=CCC/C(C)=C/[C@@H]1CC(C)=C[C@]2(C=C(C=O)[C@H]3C[C@@H](O)C(C)=C[C@H]3O2)O1 [PHORBAKETAL H] | > 50 µM | 9.8 µM | > 50 µM | > 50 µM
3 | CC1=C[C@]2(C=C(CO)[C@H]3CC(=O)C(C)=C[C@H]3O2)O[C@H](/C=C(\C)CCC(=O)C(C)C)C1 [PHORBAKETAL E] | 16.7 µM | 12.5 µM | 18 µM | 25.3 µM
4 | CC(=O)O[C@H]1C[C@@H]2C(CO)=C[C@]3(C=C(C)C[C@@H](/C=C(\C)C/C=C/C(C)(C)OO)O3)O[C@@H]2C=C1C [PHORBAKETAL G] | > 50 µM | > 50 µM | > 50 µM | > 50 µM
5 | CC(C)=CCC/C(C)=C/[C@@H]1CC(C)=C[C@]2(C=C(C=O)[C@H]3CC(=O)C(C)=C[C@H]3O2)O1 [PHORBAKETAL I] | 22 µM | 9 µM | 22.3 µM | 12.8 µM
6 | O=c1[nH]cc(F)c(=O)[nH]1 [FLUOROURACIL] |  |  |  | 50 µM
7 | CCN(CC)CCNC(=O)c1c(C)[nH]c(/C=C2\C(=O)Nc3ccc(F)cc32)c1C [SUNITINIB] |  |  | 2.5 µM | 
8 | CC(=O)O[C@@H]1C[C@@H]2C(C=O)=C[C@]3(C=C(C)C[C@@H](/C=C(\C)CCC=C(C)C)O3)O[C@@H]2C=C1C [PHORBAKETAL J] | > 50 µM | > 50 µM | > 50 µM | > 50 µM
9 | CC(=O)O[C@@H]1C[C@@H]2C(CO)=C[C@]3(C=C(C)C[C@@H](/C=C(\C)C/C=C/C(C)(C)OO)O3)O[C@@H]2C=C1C [PHORBAKETAL F] | > 50 µM | > 50 µM | > 50 µM | > 50 µM
10 | CO[C@H]1C[C@@H]2CC[C@@H](C)[C@@](O)(O2)C(=O)C(=O)N2CCCC[C@H]2C(=O)O[C@H]([C@H](C)C[C@@H]2CC[C@@H](OC(=O)C(C)(CO)CO)[C@H](OC)C2)CC(=O)[C@H](C)/C=C(\C)[C@@H](O)[C@@H](OC)C(=O)[C@H](C)C[C@H](C)/C=C/C=C/C=C/1C [TEMSIROLIMUS] |  | 0.5 µM |  | 
11 | CC(=O)O[C@H]1C[C@@H]2C(C=O)=C[C@]3(C=C(C)C[C@@H](/C=C(\C)CCC=C(C)C)O3)O[C@@H]2C=C1C [PHORBAKETAL K] | > 50 µM | > 50 µM | > 50 µM | > 50 µM
12 | C=C(C[C@H](O)/C=C(\C)CC/C=C(\C)CCC=C(C)C)[C@H]1CC(=O)C(C)=C[C@H]1O [PHORBIN A] | 5.2 µM | 4.9 µM | 10 µM | 7.8 µM

Reference: ChEMBL document CHEMBL2331092, “Bioactive sesterterpenoids from a Korean sponge Monanchora sp” (J Nat Prod, 2013)
